Sampled rows, rich in hits. Any-hit rate of the full collection: about 4.3%.
APP 5'UTR act = activates APP 5'UTR luciferase reporter; activation, % at 2 µM; SH-SY5Y APP 5'UTR luciferase reporter, luminescence; zero percent = DMSO vehicle wells; actives 1% (n = 190,000);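 active = activation above a set limit, based on mean plus 3 SD of controls, cut at about 140% in these data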
STAT1 act = STAT1 signaling activation | NIH 3T3 STAT1-luciferase reporter, IFN-gamma, luminescence; 100% = IFN-gamma alone, no compound | activation (% of control), % at 5.5 µM | actives 2.6% (n = 200,000) | AID 932;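 active = activation above the screen-wide mean activation plus 3 SD, cut at about 130% in these data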;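 also: raw ratio to IFN-gamma control signal so 100% means no change and 0% no light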
FLuc stim CS = affects firefly luciferase, flagging false hits in luciferase stimulation screens | ATPlite luciferase biochemical, luminescence, 10 min; 0 = ATP-free wells, 1 = DMSO control | activation factor at 10 µM | 200,000 tested, under 10 active | AID 1027;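 active = luciferase activation factor, scaled between plate controls, of at least 2 with compound at 10 µM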
Target sequence (P08659 whole entry, looked up): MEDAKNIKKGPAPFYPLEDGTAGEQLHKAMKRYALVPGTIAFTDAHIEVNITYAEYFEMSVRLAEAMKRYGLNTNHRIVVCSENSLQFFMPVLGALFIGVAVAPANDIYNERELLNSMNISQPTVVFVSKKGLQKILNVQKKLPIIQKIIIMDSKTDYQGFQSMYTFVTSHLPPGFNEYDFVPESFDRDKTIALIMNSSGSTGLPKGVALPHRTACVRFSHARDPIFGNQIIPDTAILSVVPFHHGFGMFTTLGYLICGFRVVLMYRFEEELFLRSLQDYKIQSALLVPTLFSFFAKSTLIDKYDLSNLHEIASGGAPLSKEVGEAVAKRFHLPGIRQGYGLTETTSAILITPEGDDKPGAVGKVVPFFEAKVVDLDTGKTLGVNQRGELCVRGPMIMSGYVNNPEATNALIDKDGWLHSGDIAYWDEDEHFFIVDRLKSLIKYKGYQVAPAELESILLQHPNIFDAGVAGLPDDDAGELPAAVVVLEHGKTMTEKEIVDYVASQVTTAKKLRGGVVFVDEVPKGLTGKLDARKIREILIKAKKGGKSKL
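Assay system: Luciferase/luciferin detection reagent, cell-free biochemical luciferase assay / Read-out: luciferase activation / Benchmarks: No-ATP low control, compound-free enzyme-plus-ATP high control / Medium: PBS buffer for ATP / Detection: luminescence measurement of luciferase light output / Schedule: 10 min at ambient temperature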
NF-kB neuron act = raises NF-kB expression in human neuronal cells. actives 1.6% (n = 190,000). fold change at 12.5 µM. NF-kB reporter expression; hits give high values. AID 1239; in the data active = fold change above about 3.3
SDO1 yeast rescue = sdo1-depleted yeast growth rescue; S. cerevisiae sdo1-depleted JHY4D growth rescue, OD600 30 h; hits give high values; pdr5 snq2 efflux-pump mutant strain; actives 0.21% (n = 140,000); AID 817; z-score at 10 µM;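 active = z-score above 3 at both the 24 hr and the 30 hr optical density reads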;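 also: z-score against mean and SD of all compound wells on the same plate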
FLuc inh counter = Photinus pyralis luciferase inhibition counter-screen | AID 1006 | inhibition, % at 10 µM | actives 1.5% (n = 200,000) | ATPLite firefly luciferase biochemical luminescence, 10 min | P08659;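 active = inhibition above about 50% when tested at 10 µM, limit read from the data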
Active calls of the source: *; · = no result given.

SMILES	APP 5'UTR act	STAT1 act	FLuc stim CS	NF-kB neuron act	SDO1 yeast rescue	FLuc inh counter
Cc1cc(C)c(NC(=O)c2ccc[n+](Cc3ccc([N+](=O)[O-])cc3)c2)c(C)c1	18	105	1	1.2	0.49	-1
CCC(=O)Nc1ccc2c(c1)nc1n2CCSC1	-1	108	1	1.1	-0.39	-3
COc1ccc(/C=C\c2nc(=O)c3ccccc3o2)cc1	127	100	0.1	7.3*	·	93*
Cc1cc(N/N=C\c2ccccc2)nc(-c2ccccc2O)n1	21	112	0.4	1.2	-1.7	65*
COc1cc(C(Nc2ccccn2)c2ccc3ccc(C)nc3c2O)cc(OC)c1O (stereo unspecified)	-18	94	1	6*	0.94	-5
COc1ccc(C2=NN(C(=O)CCC(=O)O)C(c3cccs3)C2)cc1 (stereo unspecified)	11	103	1	1.3	·	1
CN(C)c1ccccc1C(=O)c1ccccc1N(C)C	-91	132*	0.8	2.5	-1.6	24
O=C(Nc1ccc(N2CCCC2)cc1)c1cccc(F)c1	230*	121	0.4	2.6	-0.92	59*
O=C1CCCc2nc(N3CCc4ccccc43)ncc21	89	150*	0.4	8*	-0.95	65*
CCOC(=O)c1cc(NC(=O)Nc2ccccc2Cl)c(C)nc1C	3	100	1.1	1.1	·	-6
Cc1ccc(CN2CCN(CCC(C)C)C(CCO)C2)s1 (stereo unspecified)	1	98	1	1.3	·	-2
Cc1ccc2nc(-c3ccccc3)nc(SC(C)C(=O)NCc3cccs3)c2c1 (stereo unspecified)	-4	96	1	5*	-1	-4
Cc1ccc(NC(=O)N/C=C/c2ccc(Cl)cc2)cc1	-7	128	1	1.3	-0.02	4
COc1cc(OC)cc(C(=O)NCC(=O)N2CCCCC2)c1	7	101	1	1	-0.42	-4
COc1cc(SC)ccc1C(=O)Nc1ccc2c(c1)OCCO2	155*	130*	0.2	4.6*	-1.2	83*
COc1ccc2nc(-c3cccc(N)c3)[nH]c2c1	60	119	0.1	2.5	1.1	87*
COc1ccc(CCNc2nnc(Sc3nnnn3-c3ccccc3)s2)cc1OC	-94	93	1.1	3.7*	-0.62	-6
Cc1ccc(NCCC(=O)c2cccs2)cc1C	82	143*	0.6	1.6	·	38
O=C(CN(CCc1ccccc1)S(=O)(=O)c1ccc(Cl)cc1)N/N=C/c1ccccc1C(=O)O	-6	92	1	1.1	·	-2
Cc1cc(C)cc(NC(=O)C(=O)NCC2CCCO2)c1 (stereo unspecified)	17	106	0.9	1.4	·	6
O=C1CCCN1CCC1CCCCN1Cc1nc(-c2cnccn2)no1 (stereo unspecified)	4	98	1.1	1.1	·	-8
CC1=NN(C(N)=S)C(=O)C1N=Nc1ccc(C)cc1C (stereo unspecified)	58	137*	0.7	3.2	-1.9	30
Oc1ccc(NC(=S)N=Nc2c(O)[nH]c3ccccc23)cc1	39	145*	1	0.71	·	-4
Cc1ccc(/C=N\NC(=O)c2csnn2)cc1	23	134*	0.3	2.3	2.6	66*
CCOC(=O)/C(C#N)=C/Nc1ccccc1OC	32	145*	0.6	2.5	1.8	44
SMILES	APP 5'UTR act	STAT1 act	FLuc stim CS	NF-kB neuron act	SDO1 yeast rescue	FLuc inh counter
Cc1c(/C=N/NC(=O)C(NC(=O)c2ccc3c(c2)OCO3)C(C)C)c2ccccc2n1C (stereo unspecified)	9	97	1	0.74	1.2	-3
C=CCSc1n[nH]c(-c2ccc(OC)cc2)n1	56	140*	0.8	2.6	0.2	20
CC(OCCN1CCCC1)(c1ccc(F)cc1)c1ccc(F)cc1	-3	94	1.1	1	-0.16	-9
COCCNC(=S)N/N=C/c1ccc2c(c1)OCCO2	-19	98	0.4	1.1	·	59*
Cc1ccc(C(=O)O/N=C(\N)c2ccc(Br)cc2)cc1C	-4	121	0.9	2	-2.1	9
O=C(/C=C/c1cccc([N+](=O)[O-])c1)NC(=S)Nc1ccccc1C(=O)O	7	88	1.1	0.95	·	-5
C/C(=N\NC(=O)OC(C)(C)C)c1ccccc1Br	20	132*	1	2.1	·	3
Cc1cccc(Cc2nnc(CCC(=O)N(CC3CC3)CC3CCCO3)o2)c1 (stereo unspecified)	50	136*	1	2.4	·	-3
Cc1ccccc1C(=O)NC(CC(C)C)C(=O)OCc1cc(=O)n2cc(Br)ccc2n1 (stereo unspecified)	74	138*	1	3.5*	0.02	2
Cc1ccc(NS(=O)(=O)c2ccc(Br)s2)nc1	-8	100	1	·	·	-3
O=C(Nc1nc(-c2ccccc2)cs1)c1cccnc1	0	103	1	1.4	-0.56	0
COc1ccc(/C=C/C(=O)OCC(=O)NC(=O)NC(C)(C)C)cc1	21	104	1.1	0.85	·	-9
c1ccc(-c2nccc(-c3ccc4c(c3)OCO4)n2)cc1	47	134*	1	2	·	3
Cc1cc2ccccc2n1CCNC(=O)Cc1cccc2ccccc12	-5	94	1	1.1	-1.5	-3
O=C(O)C(C(=O)/C=C/c1ccco1)=C1SCCS1	3	94	1	1.5	0.06	1
Nc1nc(COc2ccc(Cl)cc2)cs1	53	137*	0.8	1.1	·	16
O=C(O)CONC(=O)c1cc(OCC(F)(F)F)ccc1OCC(F)(F)F	13	95	1.1	1	0.16	-5
CCOC(=O)/C(=C\c1ccccc1)C(=O)c1cc(C(C)=O)c(Nc2ccccc2)s1	-11	79	1.1	9.7*	-1	-6
O=C(NC1CCCC1)c1cc2c(ccc3ccccc32)o1	10	137*	0.9	3.4*	-1	10
COCCOC(=O)/C=C1/NC(=O)CS1	-13	101	1.1	1.1	0.04	-6
O=C(CSc1ccccc1)Nc1cc(S(=O)(=O)N2CCOCC2)ccc1N1CCOCC1	-12	96	1.1	1	·	-6
Cc1cc(N/N=C/c2ccco2)c2ccccc2n1	-1	105	1	1.4	·	-4
CCc1nc2ccccc2[nH]1	11	101	1	1.2	1.9	-1
c1ccc(-c2cn3nc(-c4ccccc4)c(-c4ccccc4)nc3n2)cc1	10	104	1.1	1.2	-1.4	-7
Cc1cc(O)c(/C=N/Nc2ccccc2)c(=O)o1	-13	88	0.5	1.3	-0.93	51*
CC(C)(C)c1ccc(C(=O)Nc2ccccc2Cl)cc1	201*	115	0.4	4.8*	·	59*

Source: PubChem BioAssay
